These results are taken from ChEMBL document CHEMBL3352362, “Discovery of a novel, first-in-class, orally bioavailable azaindole inhibitor (VX-787) of influenza PB2” (J Med Chem, 2014).

Data set [1] can be described thus: Clearance in rat at 3 mg/kg, iv. It is filed as ADME, organism-based. The settings on record: in vivo. Also noted: dose 3 mg/kg, route intravenous.
A short description of data set [2]: Half life in rat at 3 mg/kg, iv. It is filed as ADME, organism-based. More on the design: dose 3 mg/kg, route intravenous. The conditions noted are these: in vivo.
Data set [3] in a line: AUC in rat at 3 mg/kg, po. The class given is ADME, organism-based. The conditions noted are these: plasma. Also noted: dose 3 mg/kg, route oral.
A short description of data set [4]: Cmax in rat at 3 mg/kg, po. It is filed as ADME, organism-based. More on the design: dose 3 mg/kg, route oral. The settings on record: in vivo.
A short description of data set [5]: Oral bioavailability in rat at 3 mg/kg. The conditions noted are these: in vivo. The class given is ADME, organism-based.
Data set [6] can be described thus: AUC in mouse at 30 mg/kg. Also noted: dose 30 mg/kg. It is filed as ADME, organism-based. The conditions noted are these: plasma.
A short description of data set [7]: Cmax in mouse at 30 mg/kg. More on the design: dose 30 mg/kg. The settings on record: in vivo. The class given is ADME, organism-based.
The nature of data set [8]: Antiviral activity against Influenza A virus A/Georgia/20/2006 infected in MDCK cells assessed as cell protection after 3 days by cytopathic effect assay. It is filed as functional, cell-based, Influenza A virus (A/Georgia/20/2006(H1N1)). The settings on record: 72 h. The essentials: (§1)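 MDCK cells incubated with test compound and influenza A virus for 72 h (3-day CPE format). Cell viability read by an ATP end point. EC50 is the concentration giving 50% cell protection; mean of N = 3 or greater.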
(In general: Damage to the host cells serves as the signal in cytopathic effect assays.)

The nature of data set [9]: Antiviral activity against Influenza A virus A/Texas/48/2009 infected in MDCK cells assessed as cell protection after 3 days by cytopathic effect assay. It is filed as functional, cell-based, Influenza A virus (A/Texas/48/2009(H1N1)). The conditions noted are these: 72 h. In short, it runs like this: as §1
Data set [10] concerns Influenza A virus. The data set can be described thus: Antiviral activity against Influenza A virus A/Puerto Rico/8/34 infected in MDCK cells assessed as cell protection after 3 days by cytopathic effect assay. The conditions noted are these: A/Puerto Rico/8/1934(H1N1), 72 h. The class given is functional, organism-based. The essentials: as §1
A short description of data set [11]: Antiviral activity against Influenza A virus A/California/07/2009 infected in MDCK cells assessed as cell protection after 3 days by cytopathic effect assay. The class given is functional, cell-based, Influenza A virus (A/California/07/2009(H1N1)). The conditions noted are these: 72 h. The essentials:
as §1

A short description of data set [12]: Antiviral activity against Influenza A virus A/Mexico/4108/2009 infected in MDCK cells assessed as cell protection after 3 days by cytopathic effect assay. It is filed as functional, cell-based, Influenza A virus (A/Mexico/4108/2009(H1N1)). The settings on record: 72 h. The essentials: as §1
The nature of data set [13]: Antiviral activity against Influenza A virus A/New York/18/2009 infected in MDCK cells assessed as cell protection after 3 days by cytopathic effect assay. The class given is functional, cell-based, Influenza A virus (A/New York/18/2009(H1N1)). The conditions noted are these: 72 h. In short, it runs like this: as §1
The nature of data set [14]: Antiviral activity against Influenza A virus A/Viet Nam/1203/2004(H5N1) infected in MDCK cells assessed as cell protection after 3 days by cytopathic effect assay. The class given is functional, cell-based. The conditions noted are these: 72 h. In short, it runs like this: as §1
The target in data set [15] is Glycogen synthase kinase-3 beta (Homo sapiens, UniProt P49841). The data set can be described thus: Inhibition of GSK3beta (unknown origin).
Sequence of Glycogen synthase kinase-3 beta (P49841 whole entry): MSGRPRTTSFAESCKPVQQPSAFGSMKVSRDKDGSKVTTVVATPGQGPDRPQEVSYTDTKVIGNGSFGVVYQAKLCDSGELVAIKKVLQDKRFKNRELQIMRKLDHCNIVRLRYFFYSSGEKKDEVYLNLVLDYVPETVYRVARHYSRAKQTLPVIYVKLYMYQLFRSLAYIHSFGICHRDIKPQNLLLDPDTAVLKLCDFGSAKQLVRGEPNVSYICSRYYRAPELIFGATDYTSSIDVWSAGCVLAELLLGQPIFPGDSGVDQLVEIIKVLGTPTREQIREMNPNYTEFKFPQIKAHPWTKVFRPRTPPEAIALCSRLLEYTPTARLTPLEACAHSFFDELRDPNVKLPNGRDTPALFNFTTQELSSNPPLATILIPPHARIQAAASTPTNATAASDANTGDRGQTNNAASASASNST
Data set [16] has as its target T1, Adenosine receptor A1 (Homo sapiens) (UniProt P30542).
T1 sequence (whole entry): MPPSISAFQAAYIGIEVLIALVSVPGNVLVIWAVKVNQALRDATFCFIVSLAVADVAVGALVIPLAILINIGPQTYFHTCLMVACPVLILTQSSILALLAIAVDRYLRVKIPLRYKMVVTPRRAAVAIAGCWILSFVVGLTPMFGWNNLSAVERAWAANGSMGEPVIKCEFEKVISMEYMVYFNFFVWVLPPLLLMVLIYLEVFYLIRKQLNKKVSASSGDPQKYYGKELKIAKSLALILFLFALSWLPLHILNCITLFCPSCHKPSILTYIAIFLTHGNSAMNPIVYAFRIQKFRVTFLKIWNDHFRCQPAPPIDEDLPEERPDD
Nature of the data set: Inhibition of human adenosine A1 receptor at 10 uM relative to control. In short, it runs like this:
(§2)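 Competitive binding panel of 68 receptors, ion channels and other targets, run at 10 μM compound; percent inhibition reported.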

For data set [17], the target named is Adenosine receptor A2a (Homo sapiens) (UniProt P29274). The data set can be described thus: Inhibition of human adenosine A2A receptor at 10 uM relative to control. In short, it runs like this:
as §2

In data set [18] the target is Voltage-gated inwardly rectifying potassium channel KCNH2 (Homo sapiens, UniProt Q12809). Nature of the data set: Inhibition of human ERG at > 30 uM relative to control. The essentials:
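hERG tested by manual patch clamp.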

Data set [19] is described as follows: Inhibition of CYP450 (unknown origin) at > 30 uM. It is filed as ADME. The conditions noted are these: human.
Data set [20] relates to Influenza A virus. The data set can be described thus: Antiviral activity against Influenza A virus A/Puerto Rico/8/34 infected in BALB/c mouse assessed as mouse survival at 1 to 10 mg/kg bid treated after 48 hrs of infection for 10 days. The class given is functional, A/Puerto Rico/8/1934(H1N1). The settings on record: dose mg/kg 1-10. The essentials: (§3)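 Male BALB/c mice, 8 per study, inoculated intranasally with mouse-adapted A/PR/8/34 at 5e3 TCID50/mouse. Twice-daily treatment began 48 h after infection. Survival and body weight were followed.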

Data set [21] has as its system Influenza A virus. Nature of the data set: Antiviral activity against Influenza A virus A/Puerto Rico/8/34 infected in BALB/c mouse assessed as body weight loss at 10 mg/kg bid treated after 48 hrs of infection for 10 days. The class given is functional. The conditions noted are these: A/Puerto Rico/8/1934(H1N1). The essentials: as §3
Data set [22] has as its system Influenza A virus. The data set can be described thus: Antiviral activity against Influenza A virus A/Puerto Rico/8/34 infected in BALB/c mouse assessed as body weight loss at 3 mg/kg bid treated after 48 hrs of infection for 10 days. It is filed as functional. The conditions noted are these: A/Puerto Rico/8/1934(H1N1). The essentials:
as §3

The subject of data set [23] is Influenza A virus. The data set can be described thus: Antiviral activity against Influenza A virus A/Puerto Rico/8/34 infected in BALB/c mouse assessed as body weight loss at 1 mg/kg bid treated after 48 hrs of infection for 10 days. The settings on record: A/Puerto Rico/8/1934(H1N1). The class given is functional. The essentials:
as §3

In data set [24] the test system is Influenza A virus. The data set can be described thus: Antiviral activity against Influenza A virus A/Puerto Rico/8/34 infected in BALB/c mouse assessed as body weight loss at 30 mg/kg bid treated after 48 hrs of infection for 10 days. The settings on record: A/Puerto Rico/8/1934(H1N1). The class given is functional. The essentials:
as §3

Molecules are shown by their SMILES.

Sequence of Voltage-gated inwardly rectifying potassium channel KCNH2 (Q12809 whole entry): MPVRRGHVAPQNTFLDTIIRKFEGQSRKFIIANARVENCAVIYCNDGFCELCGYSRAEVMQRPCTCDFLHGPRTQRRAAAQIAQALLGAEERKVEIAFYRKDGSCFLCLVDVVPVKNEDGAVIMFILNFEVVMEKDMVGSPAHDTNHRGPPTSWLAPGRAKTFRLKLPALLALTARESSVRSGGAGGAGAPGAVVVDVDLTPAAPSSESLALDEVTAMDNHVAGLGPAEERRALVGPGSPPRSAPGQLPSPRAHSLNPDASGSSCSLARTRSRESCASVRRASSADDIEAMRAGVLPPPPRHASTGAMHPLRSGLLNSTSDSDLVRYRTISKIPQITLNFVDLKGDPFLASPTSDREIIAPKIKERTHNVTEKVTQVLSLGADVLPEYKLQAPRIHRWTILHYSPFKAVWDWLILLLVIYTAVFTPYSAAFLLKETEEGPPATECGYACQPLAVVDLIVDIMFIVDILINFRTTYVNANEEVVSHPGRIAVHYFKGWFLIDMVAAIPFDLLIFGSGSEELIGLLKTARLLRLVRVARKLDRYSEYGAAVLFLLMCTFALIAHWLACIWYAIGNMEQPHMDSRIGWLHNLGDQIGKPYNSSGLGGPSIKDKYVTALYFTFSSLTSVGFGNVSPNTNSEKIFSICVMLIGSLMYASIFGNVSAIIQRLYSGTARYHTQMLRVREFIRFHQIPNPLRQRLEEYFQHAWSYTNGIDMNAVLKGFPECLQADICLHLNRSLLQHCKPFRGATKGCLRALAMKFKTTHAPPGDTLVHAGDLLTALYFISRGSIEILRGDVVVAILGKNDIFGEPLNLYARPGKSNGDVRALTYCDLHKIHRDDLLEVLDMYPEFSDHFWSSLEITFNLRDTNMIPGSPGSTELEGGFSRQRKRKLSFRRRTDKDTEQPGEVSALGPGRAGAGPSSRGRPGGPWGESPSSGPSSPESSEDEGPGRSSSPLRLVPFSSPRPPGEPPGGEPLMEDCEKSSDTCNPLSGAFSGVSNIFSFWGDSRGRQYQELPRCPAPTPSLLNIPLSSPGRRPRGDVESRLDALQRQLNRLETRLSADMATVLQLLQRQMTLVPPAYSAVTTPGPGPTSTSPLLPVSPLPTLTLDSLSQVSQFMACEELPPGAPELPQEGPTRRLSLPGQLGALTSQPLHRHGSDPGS
Sequence of Adenosine receptor A2a (Homo sapiens) (P29274 whole entry): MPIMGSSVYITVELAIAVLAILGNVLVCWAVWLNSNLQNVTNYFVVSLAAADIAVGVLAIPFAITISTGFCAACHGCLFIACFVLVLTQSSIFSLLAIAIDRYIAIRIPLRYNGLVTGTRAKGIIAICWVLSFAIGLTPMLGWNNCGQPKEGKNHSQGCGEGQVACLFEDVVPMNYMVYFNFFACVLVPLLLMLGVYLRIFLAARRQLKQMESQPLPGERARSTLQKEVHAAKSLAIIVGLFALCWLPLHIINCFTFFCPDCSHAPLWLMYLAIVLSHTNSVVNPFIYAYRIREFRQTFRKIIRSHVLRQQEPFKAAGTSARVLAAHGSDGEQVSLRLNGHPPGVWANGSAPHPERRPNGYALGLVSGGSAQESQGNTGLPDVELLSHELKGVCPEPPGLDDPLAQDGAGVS

For orientation: clearance means the rate of elimination divided by the concentration. What is called half-life is how long it takes for the measured level to halve. Lower therefore signals rapid decline. The AUC is the area under the concentration-time curve, a measure of exposure. Lower therefore signals less exposure. As usually defined, the Cmax is the highest concentration seen after dosing. A word on the bioavailability: it is dose-corrected exposure relative to a reference, in per cent. Read a low bioavailability as little systemic uptake. What is called EC50 is the midpoint of the concentration-response curve. As usually defined, the Ki is the equilibrium dissociation constant of an inhibitor or competing ligand from its target. For orientation: inhibition means the drop in the measured response relative to a control, in per cent. The low end stands for a weak effect, the high end for a strong effect. The term inhibition in vivo denotes the drop in the measured response relative to a control, in per cent. `O=C(O)[C@H]1C2CCC(CC2)[C@@H]1Nc1nc(-c2c[nH]c3ncc(F)cc23)ncc1F` [PIMODIVIR]: the clearance in data set [1] stood at 26 mL/min/kg. Further, the half-life in [2] was 3.5 h. Moreover, the exposure (AUC) in data set [3] is 500 ng·h/mL; in [6], 22000 ng·h/mL. Besides, the Cmax was determined as 80 ng/mL in data set [4] and 18000 ng/mL in data set [7]. The same compound gave a bioavailability in [5] of 26%. In addition, the EC50 in data set [8] stood at 2.6 nM; in data set [9], 2.8 nM; in data set [10], 0.32 nM; in data set [11] it was 1.8 nM; in data set [12], 2.7 nM; in data set [13], 0.59 nM. Also, in data set [14], the EC50 is less than 0.15 nM. Moreover, affinity in data set [15] was put at a Ki of 1600 nM. The inhibition in data set [16] is 96%; in [17] it was 62%. Further, the “inhibition (INH)” value in data set [18] and in data set [19] was “Not Active” in each case. For the same compound, the Survival in [20] is reported as 100%. The inhibition in vivo at 10 mg/kg in data set [21] was found to be 7.1%. Also, the inhibition in vivo at 3 mg/kg in data set [22] is 10.9%. For the same compound, the inhibition in vivo at 1 mg/kg in data set [23] worked out at 22.5%. In data set [24], the inhibition in vivo at 30 mg/kg was 30%.
For `NC12CC3CC(CC(C3)C1)C2` [AMANTADINE], the EC50 in data set [8], in [9], in data set [10], in data set [11], in [12] and in data set [13] was more than 10000 nM each time.
